Experiment [1] in a line: Antiproliferative activity against human […] cells after 72 hrs by XTT assay. The class given is functional, cell-based. Put shortly:
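RPMI 8226 cells in RPMI 1640 with 10% FBS, plated at 15 000 cells/well and treated immediately with 0–10 μM WFA for 72 h. XTT added for 4 h. Growth as absorbance relative to vehicle control ×100. IC50 fitted from at least five concentrations; mean of three independent experiments ± SEM.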

The subject of experiment [2] is Multiple myeloma cancer stem cell. The experiment in a line: Antiproliferative activity against human multiple myeloma cancer stem cells after 72 hrs by MTT assay. The class given is functional, cell-based. An outline of the steps: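 MM-CSCs plated at 5000 cells/well and allowed to adhere 24 h, then exposed to 0–10 μM WFA for 72 h. MTT added for 2 h. Growth taken as absorbance relative to vehicle-control wells ×100. IC50 fitted from at least five concentrations; mean of three independent experiments ± SEM.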

SMILES strings stand for the structures.

As to `CC(C)C[C@H](NC(=O)[C@H](Cc1ccccc1)NC(=O)c1cnccn1)B(O)O` [BORTEZOMIB], the IC50 in experiment [1] was 3.6 nM; in experiment [2], 8.4 nM.

The record behind these values is ChEMBL document CHEMBL4138044, “Withaferin A induces cell death and differentiation in multiple myeloma cancer stem cells” (Medchemcomm, 2017).
